Sampled rows, rich in hits. Any-hit rate of the full collection: about 2.6%.
DENV2 CPE rescue: protects cells from dengue virus 2 cytopathic effect; 350,000 tested, 1.7% active; DENV2-infected cells, cytopathic effect rescue, plate reader; CPE inhibition, % at 9.99 µM; in the data active = CPE inhibition above about 20%, passing the limit was not always enough; tested in BHK-21 cells;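 also: 0% = median of neutral control wells and 100% = median of positive control wells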
ERAP1 HTS inh: inhibitors of human ERAP1 aminopeptidase; 340,000 tested, 0.15% active; AID 652197; inhibition, % at 10.7 µM; recombinant ERAP1, Leu-AMC fluorescence, 60 min; Q9NZ08;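 active = mean replicate inhibition of at least 30%, or all replicates individually reaching that 30% level; inactive = mean below 30% and not every replicate reaching it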;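 also: 0% = neutral control wells and 100% = L-leucinethiol positive control wells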
F508del corr: CFTR F508del correction in bronchial cells. CFBE cells, YFP halide quenching; stimulated with forskolin plus potentiator P3; % fluorescence drop versus neutral controls. activity (quench increase), % at 7.58 µM. 350,000 tested, 0.36% active. AID 720511;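 active = mean added fluorescence quench of at least 8% versus neutral control, with both replicates also reaching 8%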;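 also: cells transiently co-express mutant CFTR-F508del with the halide-sensitive YFP; corrector assay measuring rescue of mutant channel to the surface after 24 h compound exposure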
E-selectin induc: induces E-selectin expression in human endothelial cells | P16581 | HUVEC E-selectin immunofluorescence imaging; normalized: neutral wells 0, TNF-alpha wells 100 | activation, % at 7.58 µM | 260,000 tested, 0.37% active;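 active = mean E-selectin-positive cell signal at least 10% of the positive control, reached in at least 60% of replicates, without over 20% cell loss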
Target sequence (P16581 whole entry, looked up): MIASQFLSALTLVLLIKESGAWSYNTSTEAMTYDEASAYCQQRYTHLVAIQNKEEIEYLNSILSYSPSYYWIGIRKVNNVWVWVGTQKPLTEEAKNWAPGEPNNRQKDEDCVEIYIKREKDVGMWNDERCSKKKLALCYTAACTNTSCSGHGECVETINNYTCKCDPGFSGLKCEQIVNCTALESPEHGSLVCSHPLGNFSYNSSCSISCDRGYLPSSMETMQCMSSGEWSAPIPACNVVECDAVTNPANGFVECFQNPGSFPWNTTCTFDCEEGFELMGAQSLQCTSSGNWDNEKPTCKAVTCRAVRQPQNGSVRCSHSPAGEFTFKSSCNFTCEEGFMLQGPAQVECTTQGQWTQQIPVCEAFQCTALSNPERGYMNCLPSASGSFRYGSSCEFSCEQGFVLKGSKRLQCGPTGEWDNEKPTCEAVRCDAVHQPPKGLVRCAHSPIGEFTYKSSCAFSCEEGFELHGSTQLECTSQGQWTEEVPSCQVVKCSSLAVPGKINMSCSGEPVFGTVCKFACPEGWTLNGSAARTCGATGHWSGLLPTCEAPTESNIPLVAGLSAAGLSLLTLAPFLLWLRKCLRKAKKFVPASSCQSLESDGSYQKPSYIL
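Test system – human umbilical vein endothelial cells (HUVEC), E-selectin induction · Input – 3,000 HUVEC seeded per well · Buffer or medium – EGM-2, gelatin · Compound dosing – single-point compound dose · Detection – immunofluorescence imaging · Measure – percent E-selectin-positive cells · Controls – TNF-alpha high, DMSO low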
GSIS activator: primary screen for activators of insulin secretion dependent on glucose, INS-1E cells, GLuc reporter luminescence. INS-1E GLuc reporter insulin secretion, 2-3 h. AID 743287. 370,000 tested, 0.61% active. activation, % at 16.6 µM;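 active = lowest replicate activation of at least 40%, so every replicate reaches that level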;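 also: 0% = median of neutral control wells and 100% = median of IBMX positive control wells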
miR122 inh: inhibitors of miR-122 in Huh7 cells | 340,000 tested, 0.3% active | activation (reporter increase), % at 12.5 µM | Huh7 miR-122 Renilla luciferase sensor, 48 h; neutral wells = 0, positive control = 100 | AID 602342;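 active = mean replicate activation score at least 90 and every replicate individually at or above 90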;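 also: higher luciferase means less miR-122 activity so hits act as miR-122 inhibitors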
* = called active by the depositor; ! = a repeat was not active; [ ] = remark or other dose.

How did COc1cccc(/C=N/NC(=O)C(=O)N/N=C/c2cccc(OC)c2O)c1O do in these assays?
DENV2 CPE rescue: 0.7; ERAP1 HTS inh: -4.6; F508del corr: 10.4*; GSIS activator: -2.3; miR122 inh: 1.0

Results for COc1ccc(F)cc1S(=O)(=O)NC1CC(C)(C)NC(C)(C)C1 ?
miR122 inh: 0.7

What do the screens show for `COc1ccc(S(=O)(=O)Nc2ccc3c(c2)C(=O)N([C@@H](C)CO)C[C@H](C)[C@H](CN(C)Cc2ccncc2)OCCCC[C@H](C)O3)cc1`?
DENV2 CPE rescue: 106.4*; ERAP1 HTS inh: -1.8; F508del corr: -2.7; E-selectin induc: 0.4; GSIS activator: 4.2; miR122 inh: 9.9[16.7 µM]

Results for Cc1cccc(S(=O)(=O)N[C@@H]2CC[C@@H](CCn3cc(-c4ccccn4)nn3)O[C@H]2CO)c1 ?
DENV2 CPE rescue: 2.6; ERAP1 HTS inh: -0.7; F508del corr: 2.4; E-selectin induc: -0.3; GSIS activator: 4.0

How did COc1ccc2c3c([nH]c2c1)[C@@H](CO)N(C(=O)CN1CCOCC1)CC31CCN(Cc2ccccc2)CC1 do in these assays?
DENV2 CPE rescue: -9.1; ERAP1 HTS inh: 0.3; F508del corr: 1.5; E-selectin induc: -0.3; GSIS activator: 1.7

Results for CC(C)NC(=O)Nc1ccc2c(c1)C(=O)N([C@@H](C)CO)C[C@@H](C)[C@@H](CN(C)Cc1ccc(C(=O)O)cc1)O2 ?
DENV2 CPE rescue: 24.6*; ERAP1 HTS inh: -0.9; F508del corr: -1.5; E-selectin induc: -6.1; GSIS activator: 7.3; miR122 inh: 1.1[16.7 µM]

What do the screens show for `Cc1noc(C)c1S(=O)(=O)N(C)C[C@H]1OCCCC[C@H](C)Oc2ccc(NC(=O)CCC(F)(F)F)cc2C(=O)N([C@H](C)CO)C[C@@H]1C`?
DENV2 CPE rescue: -10.4; F508del corr: 0.1; E-selectin induc: 0.1; GSIS activator: -5.0; miR122 inh: 0.3[16.7 µM]

What do the screens show for `CCC(=O)N(C)C[C@H]1Oc2cc(-c3ccccc3F)ccc2S(=O)(=O)N([C@H](C)CO)C[C@H]1C`?
DENV2 CPE rescue: 24.5*!; ERAP1 HTS inh: -1.1; F508del corr: 0.3; E-selectin induc: -1.3; GSIS activator: -2.3; miR122 inh: -6.6

How did O=S(=O)(c1cccc(F)c1)N1CC[C@@H]2[C@H](CO)Nc3ccc(C#Cc4ccccc4F)cc3[C@@H]21 do in these assays?
DENV2 CPE rescue: 23.7*; ERAP1 HTS inh: -2.4; F508del corr: 1.1; E-selectin induc: 0.1; GSIS activator: 7.6; miR122 inh: 8.4[16.7 µM]

How did O=C(Cc1ccccn1)NCC[C@H]1CC[C@H](NC(=O)Nc2ccc(C(F)(F)F)cc2)[C@H](CO)O1 do in these assays?
DENV2 CPE rescue: 3.5; ERAP1 HTS inh: -2.5; F508del corr: 21.7*; E-selectin induc: 0.2; GSIS activator: -0.8

Results for C[C@@H]1CN([C@@H](C)CO)C(=O)c2cc(NC(=O)Cn3cnnn3)ccc2O[C@@H]1CN(C)S(=O)(=O)c1ccc(Cl)cc1 ?
DENV2 CPE rescue: -6.5; ERAP1 HTS inh: -5.0; F508del corr: -2.0; E-selectin induc: 0.3; GSIS activator: 28.9; miR122 inh: 8.0[16.7 µM]

Results for C[C@@H]1CN([C@@H](C)CO)C(=O)c2cc(NC(=O)CCCN(C)C)ccc2O[C@@H]1CN(C)S(=O)(=O)c1ccc(F)cc1 ?
DENV2 CPE rescue: 0.9; ERAP1 HTS inh: -2.7; F508del corr: 1.2; E-selectin induc: inconclusive; GSIS activator: 24.2; miR122 inh: 1.7[16.7 µM]

What do the screens show for `COc1ccc(S(=O)(=O)N(C)C[C@@H]2Oc3c(NC(=O)CCCCCC(=O)Nc4ccccc4N)cccc3C(=O)N([C@H](C)CO)C[C@H]2C)cc1`?
DENV2 CPE rescue: 32.1*; ERAP1 HTS inh: -1.8; F508del corr: -3.8; E-selectin induc: -0.7; GSIS activator: -13.1

How did CCOc1cc(S(=O)(=O)NCCc2ccccc2C)c(OCC)cc1-n1cnnn1 do in these assays?
GSIS activator: -36.9; miR122 inh: 125.6*

Results for CN(Cc1ccccc1)S(=O)(=O)c1cccs1 ?
DENV2 CPE rescue: 4.1; ERAP1 HTS inh: -2.1; F508del corr: 0.1; GSIS activator: -13.5; miR122 inh: 5.9

How did COc1cccc(NC(=O)N[C@@H]2CC[C@@H](CC(=O)N3CCOCC3)O[C@H]2CO)c1 do in these assays?
DENV2 CPE rescue: -7.4; ERAP1 HTS inh: -0.3; F508del corr: -0.8; E-selectin induc: 0.8; GSIS activator: 16.4

What do the screens show for `CC(C)c1ccc(C2N3CC4([N+](=O)[O-])CN2CC([N+](=O)[O-])(C3)C4(C)C)cc1` (stereo unspecified)?
DENV2 CPE rescue: 9.0; ERAP1 HTS inh: 1.1; F508del corr: -0.2; E-selectin induc: -0.1; GSIS activator: 5.0

How did O=C(CSC1=NNC(c2ccccn2)S1)Nc1ccccc1 (stereo unspecified) do in these assays?
DENV2 CPE rescue: -4.3; F508del corr: 11.5*; E-selectin induc: 3.6; miR122 inh: 1.5

How did Cc1ccc(NC(=O)C2CCN(C(=O)c3cccs3)CC2)c(C)c1 do in these assays?
DENV2 CPE rescue: 5.0; ERAP1 HTS inh: 34.1*; F508del corr: 5.1; GSIS activator: 0.2

What do the screens show for `O=C(NNCc1ccc(O)cc1)c1ccccc1Cl`?
DENV2 CPE rescue: 74.9*; ERAP1 HTS inh: 3.2; F508del corr: 0.4; GSIS activator: -0.9; miR122 inh: -1.7

Results for O=C(O)CNC(=O)C1(N2C(=O)c3ccccc3C2=O)CCCC1 ?
DENV2 CPE rescue: -0.6; ERAP1 HTS inh: 1.8; F508del corr: -2.8; E-selectin induc: 0.0; GSIS activator: 25.4; miR122 inh: 100.1*

Results for C[C@@H]1CCCCO[C@@H](CN(C)C(=O)Nc2ccc3c(c2)OCO3)[C@H](C)CN([C@@H](C)CO)C(=O)c2cc(NC(=O)CCCN(C)C)ccc2O1 ?
DENV2 CPE rescue: 3.8; ERAP1 HTS inh: 4.7; F508del corr: 1.3; E-selectin induc: -0.3; GSIS activator: 6.6; miR122 inh: 2.6[16.7 µM]

How did CO[C@H]1CN(C)C(=O)c2cc(NC(=O)CC(F)(F)F)ccc2OC[C@@H](C)N(C(=O)C2CC2)C[C@H]1C do in these assays?
DENV2 CPE rescue: 37.6*; ERAP1 HTS inh: 1.8; F508del corr: -0.3; E-selectin induc: 0.0; GSIS activator: -0.4

Results for O=C(/C=C/c1ccco1)NC(=S)Nc1ccc(N2CCOCC2)c(Cl)c1 ?
miR122 inh: 103.9*

Screening data (PubChem BioAssay)
